Results as given in ChEMBL document CHEMBL4831540, “Discovery of Aficamten (CK-274), a Next-Generation Cardiac Myosin Inhibitor for the Treatment of Hypertrophic Cardiomyopathy” (J Med Chem, 2021).

Tests used:
Cytochrome P450 3A4 [1] = target: T1, Cytochrome P450 3A4 (Homo sapiens, UniProt P08684); assay: Inhibition of CYP3A4 in human liver microsomes incubated for 30 mins in presence of NADP by LC-MS/MS analysis
Target sequence in this assay (P08684 whole entry, looked up): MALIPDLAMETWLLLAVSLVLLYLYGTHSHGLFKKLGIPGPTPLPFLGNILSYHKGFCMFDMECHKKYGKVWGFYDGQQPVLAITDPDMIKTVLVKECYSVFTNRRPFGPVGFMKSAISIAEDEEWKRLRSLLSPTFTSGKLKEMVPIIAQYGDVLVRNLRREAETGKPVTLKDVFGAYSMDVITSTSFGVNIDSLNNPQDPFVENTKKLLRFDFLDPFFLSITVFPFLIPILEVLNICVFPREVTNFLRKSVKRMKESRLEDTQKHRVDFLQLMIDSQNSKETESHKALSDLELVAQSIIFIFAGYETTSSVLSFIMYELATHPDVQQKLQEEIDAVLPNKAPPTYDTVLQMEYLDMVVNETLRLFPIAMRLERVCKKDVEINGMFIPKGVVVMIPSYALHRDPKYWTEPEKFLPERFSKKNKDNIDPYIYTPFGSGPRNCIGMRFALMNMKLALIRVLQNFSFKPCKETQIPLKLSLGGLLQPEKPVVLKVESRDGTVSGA

Cytochrome P450 3A4 [2] = target: T1, Cytochrome P450 3A4; assay: Inhibition of CYP3A4 in human liver microsomes assessed as testosterone 6-beta-hydroxylation reaction incubated for 30 mins in presence of NADP by LC-MS/MS analysis; format: ADME
Target sequence in this assay (P08684 whole entry): as the sequence (P08684 whole entry, looked up) above

[3] = Half life in Sprague-Dawley rat at 2 mg/kg, po; format: ADME, organism-based; conditions: in vivo
Summary of the method: (§1)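 Multi-species PK study in male animals, n = 3 per group (dog IV arm n = 2). Iv and oral dosing with plasma concentration–time profiles yielding Cmax, tmax, AUC0–t, CL, Vss, t1/2 and F.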

Cytochrome P450 2D6 = Cytochrome P450 2D6 (Homo sapiens, UniProt P10635); assay: Inhibition of CYP2D6 in human liver microsomes assessed as bufuralol 1'-hydroxylation reaction incubated for 30 mins in presence of NADP by LC-MS/MS analysis; format: ADME
[4] = Clearance in Sprague-Dawley rat at 0.5 mg/kg; format: ADME, organism-based; conditions: in vivo
[5] = Volume of distribution at steady state in Beagle dog at 1 mg/kg, iv; format: ADME, organism-based, Canis lupus familiaris; conditions: in vivo
Summary of the method: (§2)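 Single iv or oral doses in male animals, 3 per group except dog iv (2 animals). Plasma concentration–time profiles gave Cmax, tmax, AUC0–t, clearance, steady-state volume of distribution, half-life and bioavailability.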

[6] = Clearance in Sprague-Dawley rat at 1 mg/kg, iv; format: ADME, organism-based; conditions: in vivo
Summary of the method: (§3)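 Rat PK with iv and po administration at 1 mg/kg. Clearance and half-life came from the iv arm, and bioavailability from the iv/po comparison.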

Cytochrome P450 2C9 = Cytochrome P450 2C9 (Homo sapiens, UniProt P11712); assay: Inhibition of CYP2C9 in human liver microsomes assessed as diclofenac 4'-hydroxylation reaction incubated for 30 mins in presence of NADP by LC-MS/MS analysis; format: ADME
[7] = Plasma protein binding in human assessed as unbound fraction; format: ADME, cell-free
[8] = Oral bioavailability in mouse at 1 mg/kg; format: ADME, organism-based; conditions: in vivo
Summary of the method: as §2

Cytochrome P450 3A4 [9] = target: T1, Cytochrome P450 3A4; assay: Inhibition of CYP3A4 in human liver microsomes assessed as midazolam 1'-hyrozylation reaction incubated for 30 mins in presence of NADP by LC-MS/MS analysis; format: ADME
Target sequence in this assay (P08684 whole entry): as the sequence (P08684 whole entry, looked up) above

[10] = Volume of distribution at steady state in mouse at 0.5 mg/kg, iv; format: ADME, organism-based; conditions: in vivo, read-out: Vdss
Summary of the method: as §2

[11] = Half life in mouse at 0.5 mg/kg, iv; format: ADME, organism-based; conditions: in vivo
Summary of the method: as §1

[12] = Half life in cynomolgus monkey at 1 mg/kg, iv; format: ADME, organism-based, Macaca fascicularis; conditions: in vivo
Summary of the method: as §1

[13] = Tmax in cynomolgus monkey at 1 mg/kg, po; format: ADME, organism-based, Macaca fascicularis; conditions: in vivo
Summary of the method: as §2

[14] = Half life in Sprague-Dawley rat at 3 mg/kg, po; format: ADME, organism-based; conditions: in vivo
[15] = Oral bioavailability in Beagle dog at 1 mg/kg; format: ADME, organism-based, Canis lupus familiaris; conditions: in vivo
Summary of the method: as §1

[16] = Bioavailability in Sprague-Dawley rat at 1 mg/kg, po or 1 mg/kg, iv; format: ADME, organism-based; conditions: in vivo
Summary of the method: as §3

[17] = Cmax in Sprague-Dawley rat at 3 mg/kg, po; format: ADME, organism-based; set-up: route oral, dose 3 mg/kg; conditions: in vivo
Rattus norvegicus = assay: Anti-hypertrophic cardiomyopathy in po dosed Sprague-Dawley rat assessed as reduction in fractional shortening by measuring free concentration measured upto 24 hrs by echocardiography; format: functional; conditions: time hrs <=24
Summary of the method: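 Sprague–Dawley rats received single oral doses of 0.5–4 mg/kg, with fractional shortening measured by echocardiography over 24 h. Blood was sampled at each echo time point. Plasma levels were converted to free concentrations using rat plasma protein binding, and free IC10 and IC50 were derived from the FS reduction–concentration relationship.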

[18] = Half life in Sprague-Dawley rat at 8 mg/kg, po; format: ADME, organism-based; conditions: in vivo
Summary of the method: as §1

[19] = Half life in Beagle dog at 1 mg/kg, iv; format: ADME, organism-based, Canis lupus familiaris; conditions: in vivo
Summary of the method: as §1

[20] = Oral bioavailability in Sprague-Dawley rat at 8 mg/kg; format: ADME, organism-based; conditions: in vivo
Summary of the method: as §2

[21] = Half life in human; format: ADME
[22] = Volume of distribution at steady state in cynomolgus monkey at 1 mg/kg, iv; format: ADME, organism-based, Macaca fascicularis; conditions: in vivo, read-out: Vdss
Summary of the method: as §2

[23] = Cmax in Beagle dog at 1 mg/kg, po; format: ADME, organism-based, Canis lupus familiaris; set-up: route oral, dose 1 mg/kg; conditions: in vivo
Summary of the method: as §1

[24] = Tmax in Sprague-Dawley rat at 2 mg/kg, po; format: ADME, organism-based; conditions: in vivo
Summary of the method: as §2

[25] = Cmax in Sprague-Dawley rat at 2 mg/kg, po; format: ADME, organism-based; set-up: route oral, dose 2 mg/kg; conditions: in vivo
Summary of the method: as §1

[26] = Clearance in cynomolgus monkey at 1 mg/kg, iv; format: ADME, organism-based, Macaca fascicularis; conditions: in vivo
Summary of the method: as §1

[27] = Clearance in Sprague-Dawley rat at 1 mg/kg; format: ADME, organism-based; conditions: in vivo
Summary of the method: as §3

[28] = Cmax in Sprague-Dawley rat at 8 mg/kg, po; format: ADME, organism-based; set-up: route oral, dose 8 mg/kg; conditions: in vivo
Summary of the method: as §1

[29] = AUC (0 to t) in cynomolgus monkey at 1 mg/kg, iv; format: ADME, organism-based, Macaca fascicularis; set-up: dose 1 mg/kg; conditions: in vivo
Summary of the method: as §1

Cytochrome P450 2C19 = Cytochrome P450 2C19 (Homo sapiens, UniProt P33261); assay: Inhibition of CYP2C19 in human liver microsomes assessed as mephenytoin 4-hydroxylation reaction incubated for 30 mins in presence of NADP by LC-MS/MS analysis; format: ADME
[30] = AUC (0 to t) in Sprague-Dawley rat at 8 mg/kg, po; format: ADME, organism-based; set-up: dose 8 mg/kg; conditions: in vivo
Summary of the method: as §1

[31] = Half life in Beagle dog at 1 mg/kg, po; format: ADME, organism-based, Canis lupus familiaris; conditions: in vivo
Summary of the method: as §1

[32] = Plasma protein binding in Beagle dog assessed as unbound fraction; format: ADME, Canis lupus familiaris
[33] = Metabolic stability in human liver microsomes assessed as intrinsic clearance measured upto 90mins by HPLC/MS/MS analysis; format: ADME, Microsome; conditions: read-out: CLH
[34] = Tmax in Beagle dog at 1 mg/kg, po; format: ADME, organism-based, Canis lupus familiaris; conditions: in vivo
Summary of the method: as §2

[35] = Oral bioavailability in Sprague-Dawley rat at 3 mg/kg; format: ADME, organism-based; conditions: in vivo
Summary of the method: as §2

[36] = AUC (0 to t) in Sprague-Dawley rat at 2 mg/kg, po; format: ADME, organism-based; set-up: dose 2 mg/kg; conditions: in vivo
Summary of the method: as §1

[37] = Volume of distribution at steady state in Sprague-Dawley rat at 1 mg/kg, iv; format: ADME, organism-based; conditions: in vivo, read-out: Vdss
Summary of the method: as §2

[38] = Metabolic stability in rat liver microsomes assessed as intrinsic clearance measured upto 90mins by HPLC/MS/MS analysis; format: ADME, Microsome; conditions: read-out: CLH
[39] = Clearance in Beagle dog at 1 mg/kg, iv; format: ADME, organism-based, Canis lupus familiaris; conditions: in vivo
Summary of the method: as §1

[40] = Inhibition of full-length myosin ATPase activity in bovine cardiac myofibrils; format: subcellular, Bos taurus, Heart
Summary of the method: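 Bovine cardiac myofibril ATPase assay run at a calcium level giving 75% of maximal activity.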

[41] = Half life in cynomolgus monkey at 1 mg/kg, po; format: ADME, organism-based, Macaca fascicularis; conditions: in vivo
Summary of the method: as §1

[42] = Ratio of IC50 to IC10 for anti-hypertrophic cardiomyopathy in po dosed Sprague-Dawley rat assessed as reduction in fractional shortening measured upto 24 hrs by echocardiography; format: functional; conditions: time hrs <=24
Summary of the method: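 Sprague–Dawley rats received single oral doses from 0.5 to 4 mg/kg. LV dimensions and fractional shortening were read by echocardiography at set times over 24 h, with blood drawn at each reading for compound level. Concentrations giving 50% and 10% FS reduction were derived, and their IC50/IC10 ratio was calculated.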

[43] = Cmax in cynomolgus monkey at 1 mg/kg, po; format: ADME, organism-based, Macaca fascicularis; set-up: route oral, dose 1 mg/kg; conditions: in vivo
Summary of the method: as §1

Chain of Cytochrome P450 2D6 (P10635 whole entry): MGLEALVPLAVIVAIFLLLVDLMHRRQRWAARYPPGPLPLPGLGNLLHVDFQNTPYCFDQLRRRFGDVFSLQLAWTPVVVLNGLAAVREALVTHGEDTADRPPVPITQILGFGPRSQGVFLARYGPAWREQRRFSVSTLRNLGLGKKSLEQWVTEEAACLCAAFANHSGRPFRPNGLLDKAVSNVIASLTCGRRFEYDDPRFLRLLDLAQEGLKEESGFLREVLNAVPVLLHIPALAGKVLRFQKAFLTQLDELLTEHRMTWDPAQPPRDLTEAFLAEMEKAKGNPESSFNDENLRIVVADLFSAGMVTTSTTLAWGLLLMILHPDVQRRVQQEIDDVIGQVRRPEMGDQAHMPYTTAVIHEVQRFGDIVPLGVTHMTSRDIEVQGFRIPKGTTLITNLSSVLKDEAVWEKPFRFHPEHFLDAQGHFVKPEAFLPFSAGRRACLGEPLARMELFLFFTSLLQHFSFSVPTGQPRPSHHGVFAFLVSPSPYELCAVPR
Chain of Cytochrome P450 2C19 (P33261 whole entry): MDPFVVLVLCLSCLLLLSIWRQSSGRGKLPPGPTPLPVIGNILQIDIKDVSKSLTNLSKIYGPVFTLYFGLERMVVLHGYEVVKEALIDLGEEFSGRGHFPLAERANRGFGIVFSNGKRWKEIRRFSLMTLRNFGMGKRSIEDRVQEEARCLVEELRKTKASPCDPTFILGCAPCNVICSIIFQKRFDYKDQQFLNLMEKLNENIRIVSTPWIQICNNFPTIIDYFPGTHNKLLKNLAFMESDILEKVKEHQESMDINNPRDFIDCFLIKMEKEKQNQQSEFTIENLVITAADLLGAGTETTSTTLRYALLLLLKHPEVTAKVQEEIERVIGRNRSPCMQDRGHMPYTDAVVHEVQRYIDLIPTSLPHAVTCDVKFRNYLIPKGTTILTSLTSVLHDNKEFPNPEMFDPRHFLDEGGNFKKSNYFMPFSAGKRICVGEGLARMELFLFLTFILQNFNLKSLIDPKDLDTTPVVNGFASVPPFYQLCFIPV
Chain of Cytochrome P450 2C9 (P11712 whole entry): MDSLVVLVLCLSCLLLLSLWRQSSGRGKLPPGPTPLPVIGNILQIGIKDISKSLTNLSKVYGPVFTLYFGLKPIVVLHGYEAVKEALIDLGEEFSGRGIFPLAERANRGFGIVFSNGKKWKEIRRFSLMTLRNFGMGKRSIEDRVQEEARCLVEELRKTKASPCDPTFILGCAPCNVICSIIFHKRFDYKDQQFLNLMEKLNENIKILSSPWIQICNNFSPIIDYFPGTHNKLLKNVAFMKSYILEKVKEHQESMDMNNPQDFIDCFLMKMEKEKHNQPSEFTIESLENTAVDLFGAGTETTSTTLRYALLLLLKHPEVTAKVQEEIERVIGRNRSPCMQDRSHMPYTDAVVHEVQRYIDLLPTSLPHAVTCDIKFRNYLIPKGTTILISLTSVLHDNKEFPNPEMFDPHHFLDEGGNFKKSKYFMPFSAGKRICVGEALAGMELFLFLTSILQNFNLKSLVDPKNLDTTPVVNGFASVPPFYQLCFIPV

CCc1nc(-c2ccc3c(c2)CC[C@H]3NC(=O)c2cnn(C)c2)no1 [AFICAMTEN]
IC50 (Cytochrome P450 3A4 [1]): > 100 µM | IC50 (Cytochrome P450 3A4 [2]): > 100 µM | half-life [3]: 2.6 h | IC50 (Cytochrome P450 2D6): > 100 µM | clearance [4]: 2 mL/min/kg | Vd [5]: 10.5 L/kg | clearance [6]: 2.1 mL/min/kg | IC50 (Cytochrome P450 2C9): > 100 µM | fraction unbound [7]: 0.095 | bioavailability [8]: 98% | IC50 (Cytochrome P450 3A4 [9]): > 100 µM | Vd [10]: 3.14 L/kg | half-life [11]: 4.5 h | half-life [12]: 8.1 h | Tmax [13]: 1.17 h | half-life [14]: 3.5 h | bioavailability [15]: 45% | bioavailability [16]: 55% | Cmax [17]: 3170 ng/mL | IC10 (Rattus norvegicus): 0.0144 µM | half-life [18]: 3.3 h | half-life [19]: 33.8 h | bioavailability [20]: 79% | half-life [21]: 67.2 h | Vd [22]: 7.76 L/kg | Cmax [23]: 245 ng/mL | Tmax [24]: 0.92 h | Cmax [25]: 1650 ng/mL | clearance [26]: 11.2 mL/min/kg | clearance [27]: 2.1 mL/min/kg | Cmax [28]: 8440 ng/mL | AUC(0-t) [29]: 1340 ng·h/mL | IC50 (Cytochrome P450 2C19): > 100 µM | AUC(0-t) [30]: 53700 ng·h/mL | half-life [31]: 28.7 h | fraction unbound [32]: 0.251 | CLint scaled [33]: < 11 mL/min/kg | Tmax [34]: 0.33 h | bioavailability [35]: 58% | AUC(0-t) [36]: 9450 ng·h/mL | Vd [37]: 0.53 L/kg | CLint scaled [38]: < 21 mL/min/kg | clearance [39]: 3.3 mL/min/kg | IC50 [40]: 1.4 µM | half-life [41]: 12.1 h | Ratio [42]: 9.9 | Cmax [43]: 65 ng/mL
